# Source: ChEMBL document CHEMBL4477192, “Laxitextines A and B, Cyathane Xylosides from the Tropical Fungus Laxitextum incrustatum” (J Nat Prod, 2016)
# Activity calls are given as the source filed them. The calls are words filed in the database; no cut-off is given here.
# How the values were obtained:
# Staphylococcus aureus [1] = test: microbe, parasite or virus in culture; conditions: DSM 1182
# Staphylococcus aureus [2] = conditions: DSM 1182
# HUVEC = test: Antiproliferative activity against HUVEC after 5 days by MTT assay; assay type: functional, cell-based; conditions: Homo sapiens, 120 h
# Staphylococcus aureus [3] = test: Antimicrobial activity against Methicillin-resistant Staphylococcus aureus DSM 1182 at 20 uL of 1 mg/ml compound solution after 24 to 48 hrs by serial dilution method; assay type: functional
# MCF7 = test: Antiproliferative activity against human MCF7 cells after 5 days by MTT assay; assay type: functional, cell-based; conditions: MCF7, 120 h
# Summary of the method: (§1)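 Serial dilution in 96-well tissue-culture plates starting from 3.0 μL of 1 mg/mL stock. L929 grown in DMEM; MCF-7 and A431 in RPMI; each with 10% FBS. Incubation at 37 °C under 5% CO2 for 5 days. Methanol as negative control, epothilone A as positive control. IC50 in μM.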
# L929 = test: Antiproliferative activity against mouse L929 cells after 5 days by MTT assay; assay type: functional, cell-based; conditions: L929, 120 h
# Summary of the method: as §1
# Bacillus subtilis = test: Antimicrobial activity against Bacillus subtilis DSM 10 after 24 to 48 hrs by serial dilution method; assay type: functional
# Staphylococcus aureus [4] = test: Antimicrobial activity against Staphylococcus aureus DSM 346 at 20 uL of 1 mg/ml compound solution after 24 to 48 hrs by serial dilution method; assay type: functional
# A-431 = test: Antiproliferative activity against human A431 cells after 5 days by MTT assay; assay type: functional, cell-based; conditions: A-431, 120 h
# Summary of the method: as §1
# Staphylococcus aureus [5] = test: Antimicrobial activity against Staphylococcus aureus DSM 346 at 2 uL of 1 mg/ml compound solution after 24 to 48 hrs by serial dilution method; assay type: functional
SMILES,MIC (Staphylococcus aureus [1]),MIC (Staphylococcus aureus [2]),IC50 (HUVEC),MIC (Staphylococcus aureus [3]),IC50 (MCF7),IC50 (L929),MIC (Bacillus subtilis),MIC (Staphylococcus aureus [4]),IC50 (A-431),MIC (Staphylococcus aureus [5])
CN[C@H](CC(C)C)C(=O)N[C@H]1C(=O)N[C@@H](CC(N)=O)C(=O)N[C@H]2C(=O)N[C@H]3C(=O)N[C@H](C(=O)N[C@H](C(=O)O)c4cc(O)cc(O)c4-c4cc3ccc4O)[C@H](O)c3ccc(c(Cl)c3)Oc3cc2cc(c3O[C@@H]2O[C@H](CO)[C@@H](O)[C@H](O)[C@H]2O[C@H]2C[C@](C)(N)[C@H](O)[C@H](C)O2)Oc2ccc(cc2Cl)[C@H]1O [VANCOMYCIN],1.6 µg/mL,–,–,–,–,–,–,–,–,–
CC(C)C1=C2[C@H]3CC[C@@H]4CO[C@@]5(O)[C@H](O)CO[C@H]6O[C@@H]([C@@H]4[C@]65O)[C@]3(C)CC[C@@]2(C)CC1,–,inactive,4.8 µM,17.9 µM,2.3 µM,17.3 µM,76.7 µM,17.9 µM,5.8 µM,6.6 µg/mL
CC(C)C1=C2[C@H]3CC[C@@H]4[C@@H]5O[C@]6(O)[C@@]7(O)[C@@H](OC[C@]6(O)O5)O[C@@H]([C@@H]47)[C@]3(C)CC[C@@]2(C)CC1,–,inactive,3.6 µM,140 µM,2 µM,16.1 µM,37.4 µM,15.7 µg/mL,4.9 µM,inactive
